Screening data from PubChem BioAssay.
Shown are actives, neighbours in structure and some others; about 2.4% of the full set was active somewhere.
Myeloid diff 2: compounds promoting myeloid differentiation; ER-HoxA9 myeloid progenitors, lysozyme-GFP differentiation, flow cytometry; calls only at 10 µM; actives 1% (n = 360,000); AID 624256;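 active = normalized GFP-positive differentiation at or above the plate's own cutoff, the solvent-only control mean plus 3 SD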;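 also: cells exposed to compound for four days before flow analysis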
MT1-MMP act inh: MT1-MMP (human) activation inhibition. P50281. HT1080 RFP-PRO-GFP cells, GFP/RFP ratio fluorescence, overnight; percent of plate control window, DMSO zero. GFP/RFP ratio change, % at 20 µM. AID 651647. actives 0.061% (n = 360,000);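 active = GFP/RFP ratio change of at least 30% with cell ATP level not reduced by more than half and red fluorescence within 50% of control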
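Assay system – RFP-PRO-GFP reporter HT1080 cells · Compound dosing – single dose of 20 µM compound, 1% DMSO final · Incubation – overnight compound exposure at 37 °C · Measure – GFP/RFP fluorescence ratio · Benchmarks – DMSO wells and RFP-L50D-GFP cells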
beta cell repl: inducers of beta-cell replication in MIN6 cells; MIN6 cells proliferation, ATPlite luminescence, 48 h; cells starved in 0.2% serum; 100% = growth in 10% serum; proliferation, % at 10 µM; actives 0.29% (n = 330,000);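 active = compounds whose signal lies at least 3.5 SD above the mean of all wells on their plate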;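 also: 0% = DMSO-treated cells in low-serum medium and 100% = 10% serum control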
DAGLB inh: blocks human DAGLB lipase activity | actives 0.059% (n = 340,000) | AID 504411 | HEK293T DAGLB membrane lysate, EnzChek fluorogenic substrate | inhibition, % at 5.17 µM | Q8NCG7; in the data active = inhibition above about 34%;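 also: 0% = enzyme with vehicle and 100% = wells lacking enzyme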
CendR NRP1 mod: NRP-1/CendR interaction modulation | FAM-RPARPAR peptide binding to NRP-1, fluorescence polarization | inhibition, % at 25 µM | actives 0.85% (n = 360,000) | AID 602438;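 active = inhibition or corrected inhibition above about 18%, plus a signal ratio from 0.5 to 1.5, limit read from the data, passing the limit was not always enough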
Target sequence (O14786 whole entry, looked up): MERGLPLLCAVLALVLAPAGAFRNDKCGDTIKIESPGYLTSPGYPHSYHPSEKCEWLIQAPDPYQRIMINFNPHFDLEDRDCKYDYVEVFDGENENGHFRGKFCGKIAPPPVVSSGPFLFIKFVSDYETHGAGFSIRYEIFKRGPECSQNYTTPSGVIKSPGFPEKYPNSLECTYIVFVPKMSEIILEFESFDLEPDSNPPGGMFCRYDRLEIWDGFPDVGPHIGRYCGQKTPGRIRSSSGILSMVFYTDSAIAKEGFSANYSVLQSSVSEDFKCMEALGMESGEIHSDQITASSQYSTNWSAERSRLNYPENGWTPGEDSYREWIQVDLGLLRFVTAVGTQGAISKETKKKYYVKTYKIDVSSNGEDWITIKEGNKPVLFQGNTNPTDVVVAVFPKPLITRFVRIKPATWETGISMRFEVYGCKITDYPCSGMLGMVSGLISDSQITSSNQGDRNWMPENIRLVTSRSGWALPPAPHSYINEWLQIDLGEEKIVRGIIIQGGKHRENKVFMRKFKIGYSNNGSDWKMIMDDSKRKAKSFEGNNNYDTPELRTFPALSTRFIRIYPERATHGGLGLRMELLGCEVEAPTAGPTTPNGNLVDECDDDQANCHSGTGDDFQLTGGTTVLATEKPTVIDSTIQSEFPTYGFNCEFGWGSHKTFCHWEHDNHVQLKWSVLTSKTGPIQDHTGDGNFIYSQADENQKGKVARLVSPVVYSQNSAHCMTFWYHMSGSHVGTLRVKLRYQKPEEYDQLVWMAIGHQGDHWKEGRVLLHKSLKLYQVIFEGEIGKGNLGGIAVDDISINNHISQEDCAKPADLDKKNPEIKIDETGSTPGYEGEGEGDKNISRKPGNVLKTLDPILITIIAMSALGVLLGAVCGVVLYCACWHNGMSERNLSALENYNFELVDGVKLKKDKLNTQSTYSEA
SENP1 inh: inhibitors of human SENP1 SUMO protease catalytic domain; Q9P0U3; recombinant SENP1 catalytic domain, CyPet-SUMO1-YPet FRET cleavage; inhibition, % at 10 µM; actives 0.21% (n = 360,000); AID 624204;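 active = inhibition at least 30% at 10 µM, raw YFP signal under a set limit, fluorescence ratio 0.5 to 1.5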;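 also: 0% = enzyme with DMSO and 100% = no enzyme wells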
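Assay system – human recombinant His6-tagged SENP1 catalytic domain enzyme · Input – SENP1 enzyme, 20 pM final · Buffer or medium – Tris pH 8 buffer plus EDTA, NaCl, BME, BSA, NP40, catalase · Schedule – 50 min reaction at room temperature · Technique – FRET read of cyan and yellow fluorescence · Control set – no-enzyme wells low, DMSO-plus-enzyme wells high control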
Myeloid diff: compounds promoting myeloid differentiation. calls only. ER-HoxA9 myeloid progenitors, GFP/Mac1 double-positive flow. shares compounds with Myeloid diff 2. AID 651706. actives 2% (n = 2,300);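 active = share of green or green-and-red cells above 9 and 9% in run 1 or 4 and 3% in run 2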
GFP autofluor: compound fluorescence in myeloid differentiation counter-screen | shares compounds with Myeloid diff 2 | ER-HoxA9 myeloid progenitors, no estrogen, GFP autofluorescence flow cytometry; vehicle wells 0%, positive control 100% | fluorescence response, % (test concentration not listed) | actives 7.4% (n = 2,300);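 active = over 5% cells positive for green fluorescent reporter, or over 2% positive for both it and APC stain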;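 also: range taken on the double positive population between DMSO and positive control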
* marks the source's active call; other numbers are inactive results.

CCCS(=O)(=O)NC(=O)C1(C)CCCN(C(=O)c2cc(C)nn2C(C)(C)C)C1 (stereo unspecified) was read as Myeloid diff 2 inactive, MT1-MMP act inh -2, CendR NRP1 mod 8, SENP1 inh 3, Myeloid diff inactive and GFP autofluor 0.
`Cc1ccc(C(=O)OCC(=O)NCCNC(=O)COC(=O)c2ccc(C)s2)s1` gave Myeloid diff 2 inactive, MT1-MMP act inh -1, beta cell repl 2, DAGLB inh 3, CendR NRP1 mod -10 and SENP1 inh 2.
`COc1cc(C2CC(=O)Nc3cc(C)c(C)cc32)cc(OC)c1OC` (stereo unspecified) gave Myeloid diff 2 active, MT1-MMP act inh -3, beta cell repl 0, DAGLB inh 1, CendR NRP1 mod 6, SENP1 inh 1, Myeloid diff inactive and GFP autofluor 2.
Screening O=C(NCCO)/C(=C\c1ccc([N+](=O)[O-])o1)NC(=O)c1ccccc1 returned Myeloid diff 2 inactive, MT1-MMP act inh -2, beta cell repl -3, DAGLB inh -1, CendR NRP1 mod 2, SENP1 inh 10, Myeloid diff inactive and GFP autofluor 0.
For C[C@H](CO)N1C[C@H](C)[C@H](CN(C)C(=O)Cc2cccnc2)Oc2ncc(Br)cc2C1=O the results were Myeloid diff 2 inactive, MT1-MMP act inh -3, DAGLB inh 0, CendR NRP1 mod -3 and SENP1 inh 1.
Screening Cc1cc(C)c2cc3c(N)c(C(=O)N4CCc5ccccc5C4)sc3nc2c1 returned Myeloid diff 2 inactive, MT1-MMP act inh -1, beta cell repl -3, DAGLB inh 5, CendR NRP1 mod -44 and SENP1 inh 7.
For CCOc1ccccc1-n1c(SCC(N)=O)nnc1-c1cccnc1 the results were Myeloid diff 2 inactive, MT1-MMP act inh -1, beta cell repl -3, DAGLB inh -3, CendR NRP1 mod 15 and SENP1 inh 2.
Screening Cc1ccc(NC(=S)NCCSc2ccc(Cl)cc2)cc1 returned Myeloid diff 2 inactive, MT1-MMP act inh 0, beta cell repl -7, DAGLB inh -9, CendR NRP1 mod 5 and SENP1 inh -1.
`Cc1cccc(N2CCN(C(=O)C3CCN(S(=O)(=O)N4CCOCC4)CC3)CC2C)c1` (stereo unspecified) gave Myeloid diff 2 active, MT1-MMP act inh 3, beta cell repl -1, DAGLB inh 0, CendR NRP1 mod 11, SENP1 inh 1, Myeloid diff inactive and GFP autofluor 2.
For CCOc1cc(NC(=S)NCC2CCCO2)c(OCC)cc1NC(=O)c1cccc(C)c1 (stereo unspecified) the results were Myeloid diff 2 inactive, MT1-MMP act inh 2, beta cell repl -5, DAGLB inh 0, CendR NRP1 mod 2 and SENP1 inh -2.
For COc1ccc(CC(=O)NCC(=O)N/N=C/c2sccc2C)cc1 the results were Myeloid diff 2 inactive, MT1-MMP act inh -2, beta cell repl -1, DAGLB inh 1, CendR NRP1 mod 4 and SENP1 inh 1.
For O=C1CC(C(=O)N2CCCc3ccccc32)CN1c1ccc(Cl)cc1 (stereo unspecified) the results were Myeloid diff 2 inactive, MT1-MMP act inh 0, beta cell repl -1, DAGLB inh 1, CendR NRP1 mod -4, SENP1 inh -1, Myeloid diff inactive and GFP autofluor 0.
Cc1ccc(C)c(N(C(=O)CS(=O)CC(=O)Nc2ccc3c(c2)OCO3)C(C)C(=O)NC2CCCC2)c1 (stereo unspecified) was read as Myeloid diff 2 inactive, MT1-MMP act inh 1, beta cell repl -3, DAGLB inh -1, CendR NRP1 mod 0 and SENP1 inh 1.
CCOc1ccccc1C(=O)NCC(=O)NNC(=O)c1cccs1 was read as Myeloid diff 2 inactive, MT1-MMP act inh 0, beta cell repl -1, DAGLB inh -2, CendR NRP1 mod -2 and SENP1 inh 0.
`N#C/C(=C/c1cccn1-c1cccc(C(=O)O)c1)c1ccc(F)cc1` gave Myeloid diff 2 active, MT1-MMP act inh -1, DAGLB inh 7, CendR NRP1 mod -6, SENP1 inh 0, Myeloid diff inactive and GFP autofluor 1.
`CCN1CCN(CC(=O)Nc2ccc(S(=O)(=O)N3C(C)CCCC3C)cc2)CC1` (stereo unspecified) gave Myeloid diff 2 inactive, MT1-MMP act inh -2, beta cell repl -3, DAGLB inh 0, CendR NRP1 mod 18, SENP1 inh -3, Myeloid diff inactive and GFP autofluor 0.
`COc1cc(CNc2ccc(N3CCN(C(C)=O)CC3)cc2)ccc1OCc1ccc(F)cc1` gave Myeloid diff 2 inactive, DAGLB inh 4, CendR NRP1 mod 6, SENP1 inh 3, Myeloid diff inactive and GFP autofluor 0.
For COc1ccc(C2N(Cc3ccccc3)CCN2Cc2ccccc2)cc1[N+](=O)[O-] the results were Myeloid diff 2 inactive, MT1-MMP act inh 1, beta cell repl -2, DAGLB inh -5, CendR NRP1 mod 8 and SENP1 inh 2.
Cc1c(NC(=O)C(C)Sc2nc3ccccc3c(=O)n2CCO)c(=O)n(-c2ccccc2)n1C (stereo unspecified) was read as Myeloid diff 2 inactive, MT1-MMP act inh 4, beta cell repl -3, DAGLB inh 2, CendR NRP1 mod 3, SENP1 inh 2, Myeloid diff inactive and GFP autofluor 0.
For Cc1cccc(-n2c(Cc3ccccc3)nnc2SCC(=O)N2CCOCC2)c1 the results were Myeloid diff 2 inactive, MT1-MMP act inh -2, beta cell repl -1, DAGLB inh 0, CendR NRP1 mod 0, SENP1 inh 3, Myeloid diff inactive and GFP autofluor 1.
For Cc1ccc(CC2C(=O)N(c3cc(C)ccc3C)C(=O)C2C)cc1 (stereo unspecified) the results were Myeloid diff 2 inactive, MT1-MMP act inh 0, beta cell repl 0, DAGLB inh -2, CendR NRP1 mod 8 and SENP1 inh 1.
Screening Cc1cc(C)c(C#N)c(SCC(O)CS(=O)(=O)Cc2ccccc2)n1 (stereo unspecified) returned Myeloid diff 2 inactive, MT1-MMP act inh 10, beta cell repl -2, DAGLB inh -2, CendR NRP1 mod 4, SENP1 inh 3, Myeloid diff inactive and GFP autofluor 0.
Screening OC(c1ccccc1)(c1ccccc1)C1CCN(CCCOc2ccc3c(c2)CCCC3)CC1 returned Myeloid diff 2 active, MT1-MMP act inh -18, CendR NRP1 mod 2, SENP1 inh 5, Myeloid diff inactive and GFP autofluor 0.
